The target in data set [1] is T1, Sodium- and chloride-dependent glycine transporter 1 (Homo sapiens, UniProt P48067).
T1 sequence (P48067 whole entry): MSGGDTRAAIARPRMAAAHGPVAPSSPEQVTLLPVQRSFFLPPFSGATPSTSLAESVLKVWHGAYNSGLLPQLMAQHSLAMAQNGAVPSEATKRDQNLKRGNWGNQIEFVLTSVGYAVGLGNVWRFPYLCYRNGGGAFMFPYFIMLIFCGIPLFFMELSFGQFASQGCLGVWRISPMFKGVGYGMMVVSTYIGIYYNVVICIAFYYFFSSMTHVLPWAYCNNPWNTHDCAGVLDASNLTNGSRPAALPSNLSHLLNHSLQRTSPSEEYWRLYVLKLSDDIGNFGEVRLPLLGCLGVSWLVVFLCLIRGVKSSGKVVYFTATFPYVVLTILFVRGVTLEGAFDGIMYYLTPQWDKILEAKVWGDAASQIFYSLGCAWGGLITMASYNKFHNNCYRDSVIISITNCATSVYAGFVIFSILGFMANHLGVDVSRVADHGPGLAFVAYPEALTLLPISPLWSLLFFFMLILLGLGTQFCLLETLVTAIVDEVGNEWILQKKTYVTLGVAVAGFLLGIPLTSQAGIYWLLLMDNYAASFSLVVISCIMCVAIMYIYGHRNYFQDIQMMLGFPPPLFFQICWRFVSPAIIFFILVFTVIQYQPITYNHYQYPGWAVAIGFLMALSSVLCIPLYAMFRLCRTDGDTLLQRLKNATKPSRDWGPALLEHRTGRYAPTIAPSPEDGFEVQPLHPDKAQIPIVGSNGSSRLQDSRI
The data set is described as follows: Inhibition of human GlyT1 expressed in cells assessed as [3H]glycine uptake. The data set is classed as cell-based. In short, it runs like this:
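[³H]-glycine uptake inhibition in cells transfected with human GlyT1. EC₅₀ values are the average of at least two independent experiments.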

Data set [2] in a line: Octanol-phosphate buffer partition coefficient, log D of the compound at pH 7.4. The data set is classed as physicochemical. In short, it runs like this: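 Distribution coefficient measured between 1-octanol and phosphate buffer at pH 7.4.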
Data set [3] can be described thus: Solubility of the compound at pH 6.5 by lyophilization solubility assay. The data set is classed as physicochemical. The note with it: buffer. In outline:
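Lyophilization solubility assay. DMSO solution of compound is lyophilized, dissolved in 0.05 M phosphate buffer pH 6.5, stirred 1 h, then shaken 2 h.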

The nature of data set [4]: Permeability of the compound by PAMPA. The data set is classed as physicochemical. The note with it: read-out: permeability.
The nature of data set [5]: Intrinsic clearance in human liver microsomes. The data set is classed as ADME. The note with it: read-out: CLH. In general terms: Liver microsomes are a subcellular fraction often used to study metabolism.
The target in a further data set is Cytochrome P450 2D6 (Homo sapiens, UniProt P10635). The data set can be described thus: Inhibition of CYP2D6 (unknown origin). The data set is classed as ADME.
Chain of Cytochrome P450 2D6 (P10635 whole entry): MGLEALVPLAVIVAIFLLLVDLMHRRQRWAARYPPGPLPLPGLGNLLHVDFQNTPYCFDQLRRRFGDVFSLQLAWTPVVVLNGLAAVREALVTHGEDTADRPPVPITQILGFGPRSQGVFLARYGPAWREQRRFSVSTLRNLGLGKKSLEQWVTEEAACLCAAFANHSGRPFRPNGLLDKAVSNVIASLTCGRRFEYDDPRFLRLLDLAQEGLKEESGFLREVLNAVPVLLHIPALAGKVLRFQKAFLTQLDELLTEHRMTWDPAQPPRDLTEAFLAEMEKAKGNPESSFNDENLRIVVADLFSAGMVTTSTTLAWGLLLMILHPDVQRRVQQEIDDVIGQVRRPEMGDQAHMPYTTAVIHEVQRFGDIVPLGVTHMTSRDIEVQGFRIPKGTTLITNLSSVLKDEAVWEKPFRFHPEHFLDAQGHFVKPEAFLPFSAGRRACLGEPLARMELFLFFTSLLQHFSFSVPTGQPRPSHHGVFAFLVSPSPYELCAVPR
The target of the next data set is Cytochrome P450 2C19 (Homo sapiens, UniProt P33261). The data set can be described thus: Inhibition of CYP2C19 (unknown origin). The data set is classed as ADME.
Chain of Cytochrome P450 2C19 (P33261 whole entry): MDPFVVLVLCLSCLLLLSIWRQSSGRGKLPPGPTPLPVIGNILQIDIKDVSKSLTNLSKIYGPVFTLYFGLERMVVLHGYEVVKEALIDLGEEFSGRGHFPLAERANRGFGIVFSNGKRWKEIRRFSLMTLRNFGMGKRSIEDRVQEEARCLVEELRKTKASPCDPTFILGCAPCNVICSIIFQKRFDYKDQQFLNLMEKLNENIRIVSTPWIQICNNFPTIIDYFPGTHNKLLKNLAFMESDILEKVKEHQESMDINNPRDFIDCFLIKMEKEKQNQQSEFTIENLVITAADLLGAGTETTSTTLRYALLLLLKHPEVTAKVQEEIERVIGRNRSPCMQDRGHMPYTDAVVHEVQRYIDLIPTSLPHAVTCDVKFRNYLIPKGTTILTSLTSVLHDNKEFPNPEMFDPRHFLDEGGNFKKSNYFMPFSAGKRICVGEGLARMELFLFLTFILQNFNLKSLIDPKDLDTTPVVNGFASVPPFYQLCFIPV
In a further data set the test system is MDR1A (P-gp). The data set is described as follows: Efflux ratio of permeability in pig LLC-PK1 cells expressing mouse MDR1A. The data set is classed as ADME, cell-based, Sus scrofa. In outline:
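Efflux ratio measured in LLC-PK1 cells stably expressing human MDR1 or mouse MDR1A.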

For a further data set, the system named is Salmonella typhimurium. The data set can be described thus: Genotoxicity in Salmonella typhimurium by Ames test. The data set is classed as toxicity, organism-based. The note with it: salmonella enterica subsp. enterica serovar typhimurium. For orientation: The Ames test detects mutagens through reverse mutation in bacteria.
A short description of data set [6]: Clearance in mouse at 1.7 mg/kg, iv. The data set is classed as ADME, organism-based. The note with it: in vivo. Further details: dose 1.7 mg/kg, route intravenous. In outline: (§1)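 Mouse PK, single iv dose of 1.7 mg/kg. Values are the average of two independent experiments.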
Data set [7] is described as follows: Volume of distribution at steady state in mouse at 1.7 mg/kg, iv. The data set is classed as ADME, organism-based. Also noted: dose 1.7 mg/kg, route intravenous. The note with it: in vivo, read-out: Vdss. In short, it runs like this:
as §1

Data set [8] in a line: Half life in mouse at 7.7 mg/kg, po. The note with it: in vivo. The data set is classed as ADME, organism-based. Further details: dose 7.7 mg/kg, route oral. In short, it runs like this: (§2)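 Mouse PK after a 7.7 mg/kg oral dose. Brain/plasma ratio taken at 1.5 h. Values are the average of two independent experiments.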
The nature of data set [9]: Ratio of drug level from brain to plasma in mouse at 7.7 mg/kg, po after 1.5 hrs. The data set is classed as ADME, organism-based. Also noted: dose 7.7 mg/kg, route oral. The note with it: brain and plasma, read-out: BPR. In short, it runs like this:
as §2

A short description of data set [10]: Fraction unbound in mouse at 7.7 mg/kg, po. The data set is classed as ADME, organism-based. Also noted: dose 7.7 mg/kg, route oral. The note with it: in vivo, read-out: PPB. In outline: as §2
Data set [11] concerns Mus musculus. The data set can be described thus: Inhibition of L687414-induced hyperlocomotion in po dosed mouse assessed horizontal activity. The data set is classed as functional. In short, it runs like this:
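Oral dosing in mice against L-687,414-induced hyperlocomotion. Horizontal activity counts recorded over 60 min, mean per group, n = 8 per group. ID₅₀ is the dose producing 50% inhibition of the hyperlocomotion.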

In data set [12] the test system is Mus musculus. The data set can be described thus: Inhibition of L687414-induced hyperlocomotion in po dosed mouse assessed horizontal activity at 8 ng/ml plasma concentration. The data set is classed as functional, organism-based.
Data set [13] deals with Striatum. The data set is described as follows: Induction of extracellular glycine level in rat striatum at 10 mg/kg, po after 3 hrs relative to basal level. The data set is classed as functional. In short, it runs like this:
(§3)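 Rat striatal microdialysis after a 10 mg/kg oral dose. Extracellular glycine measured as fold over basal levels, with sampling stopped at 3 h. Plasma and brain exposures determined at 3 h post-dose. n = 6.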

Data set [14] relates to Striatum. The data set can be described thus: Effect on plasma glycine level in rat striatum at 10 mg/kg, po. The data set is classed as functional. In outline:
as §3

A further data set has as its system Brain. The data set is described as follows: Effect on brain glycine level in rat striatum at 10 mg/kg, po. The data set is classed as functional. In outline: as §3
Data set [15] is described as follows: Ratio of drug level from brain to plasma rat at 10 mg/kg, po. The data set is classed as ADME, organism-based. Also noted: dose 10 mg/kg, route oral. The note with it: brain and plasma, read-out: BPR. In short, it runs like this:
as §3

Data set [16] in a line: Genotoxicity in micronucleus (unknown origin) by MNT test.
Data set [17] concerns the target T2, Sodium- and chloride-dependent glycine transporter 2 (Homo sapiens, UniProt Q9Y345).
T2 sequence (Q9Y345 whole entry): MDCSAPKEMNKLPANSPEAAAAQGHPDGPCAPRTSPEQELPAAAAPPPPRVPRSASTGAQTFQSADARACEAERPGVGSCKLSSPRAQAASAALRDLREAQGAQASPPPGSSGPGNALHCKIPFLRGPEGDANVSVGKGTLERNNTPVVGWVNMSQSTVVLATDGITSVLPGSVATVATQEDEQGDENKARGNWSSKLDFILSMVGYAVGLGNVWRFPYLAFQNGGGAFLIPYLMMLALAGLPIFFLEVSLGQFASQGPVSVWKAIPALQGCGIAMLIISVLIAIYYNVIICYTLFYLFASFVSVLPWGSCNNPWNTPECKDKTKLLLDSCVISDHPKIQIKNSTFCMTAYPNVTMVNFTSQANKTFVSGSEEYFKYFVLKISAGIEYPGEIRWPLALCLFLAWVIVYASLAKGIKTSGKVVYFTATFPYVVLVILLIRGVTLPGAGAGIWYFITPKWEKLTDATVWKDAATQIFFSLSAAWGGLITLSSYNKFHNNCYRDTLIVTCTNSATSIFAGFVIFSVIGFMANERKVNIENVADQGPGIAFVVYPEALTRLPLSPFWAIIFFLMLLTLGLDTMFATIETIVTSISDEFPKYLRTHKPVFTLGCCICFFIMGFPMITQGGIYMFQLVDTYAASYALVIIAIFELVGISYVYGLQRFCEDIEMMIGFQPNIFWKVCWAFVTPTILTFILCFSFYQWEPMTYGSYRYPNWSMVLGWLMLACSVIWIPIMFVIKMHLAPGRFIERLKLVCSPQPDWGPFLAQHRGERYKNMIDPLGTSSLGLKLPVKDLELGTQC
The data set can be described thus: Inhibition of human GlyT2 expressed in cells assessed as [3H]glycine uptake. The data set is classed as cell-based.

Data set [18] is described as follows: Ratio of drug level in rat brain after 3 hrs to EC50 for human GlyT1 by [3H]glycine uptake assay.

In brackets after ≈: the same amount, converted by molar mass. Activity calls are given as the source filed them. The calls are words filed in the database; no cut-off is given here.

Broadly, the EC50 is the midpoint of the concentration-response curve. The logD is lipophilicity at a set pH, counting ionised and neutral species. A lower logD goes with a more hydrophilic compound. For orientation: solubility means how much of the substance goes into solution per volume. A low value points to little dissolved substance. One may read the IC50 as the concentration needed to halve the response being measured. Read a low IC50 as greater potency in that assay. Broadly, the efflux ratio is the permeability from basolateral to apical divided by that in the opposite direction, in the common usage. As usually defined, the clearance is the rate of elimination divided by the concentration. A higher clearance goes with a high capacity for elimination. Broadly, the half-life is how long it takes for the measured level to halve.

In the case of `COc1cc(C(F)(F)F)cc(SC)c1C(=O)N[C@@]1(c2ccccc2)CCCN(C)C1`, the values for the EC50 in [1] and in data set [17] were 0.01 µM and 15 µM, respectively. This molecule registered a pH-dependent lipophilicity (logD) in data set [2] of 3.12. The same molecule registered a solubility in [3] of 147 µg/mL (≈ 335 µM). The Papp in [4] came out at 7.4 ×10⁻⁶ cm/s. Also, the microsomal CLint in data set [5] is 19 µL/min/mg. The IC50 at Cytochrome P450 2D6 came to 16 µM; on Cytochrome P450 2C19 it was 46 µM. For the same molecule, in the data set with MDR1A (P-gp), the efflux ratio stood at 1.5. Also, the Activity result was “Non-toxic” in the data set on Salmonella typhimurium, 713 ng/mL in the data set with Striatum [14], 60 ng/mL with Brain and “Non-toxic” in data set [16]. Moreover, the clearance in data set [6] amounted to 54 mL/min/kg. For the same molecule, in [7], the Vd stood at 8 L/kg. The half-life in data set [8] was 4.2 h. For the same molecule, in [9], the Kp at 1.5 h is 4.3. The fraction unbound in [10] was determined as 0.017. Also, in the data set on Mus musculus [11], the inhibition result was “Dose-dependent effect”. The ED50 in the data set with Mus musculus [11] (read-out: ID50 (the source's name)) is 1.5 mg/kg. Also, the inhibition entry in the data set on Mus musculus [12] was “Active”. Moreover, in the data set on Striatum [13], the “fold change (FC)” value turned out to be 1.5. In data set [15], the Kp was 0.08. For the same molecule, the Ratio in data set [18] stood at 13.

(Values after ChEMBL document CHEMBL3259663, “3-Amido-3-aryl-piperidines: A Novel Class of Potent, Selective, and Orally Active GlyT1 Inhibitors” (ACS Med Chem Lett, 2014).)
